Screening results deposited in PubChem BioAssay by several laboratories.
The list is not random: actives were taken first. Their share in the collection is about 1.9%.
Scp-1 inhibitor = inhibitors of human Scp-1 phosphatase. Recombinant Scp1, phosphopeptide, malachite green phosphate absorbance. inhibition, % at 20 µM. Q9GZU7. AID 493091. hit rate 0.88% among 340,000;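 active means inhibition above about 50% at 20 µM, limit read from the data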;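 further: plate controls were DMSO wells with enzyme for no effect and wells lacking enzyme for full effect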
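Test system: SCP-1 phosphatase catalytic domain, residues 76-261; measured by: colorimetric phosphate reagent with accelerator and stabiliser, absorbance at 630 nm; timing: enzyme reaction 45 min at room temperature, colour 5 min, stabilisation 30 min; also added: Phosphorylated 17-residue peptide substrate; compound dosing: one concentration, 20 µM, with 1.0% DMSO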
LMPTP block = blocks human LMPTP phosphatase; P24666; recombinant LMPTP-A, OMFP fluorogenic substrate, fluorescence intensity; inhibition, % at 20 µM; hit rate 0.22% among 360,000; AID 651560;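 active means compounds that cut the enzyme signal by at least half of the control window in the single-dose screen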;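 further: plate controls were DMSO wells with enzyme plus substrate for no effect and substrate without enzyme for full effect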
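Assay system: LMPTP-A, protein tyrosine phosphatase of low molecular weight / Medium: pH 6.0 Bis-Tris buffer with DTT and Triton X-100 / Schedule: 50 min enzyme reaction at room temperature, protected from light / Measured by: endpoint fluorescence intensity from OMFP dephosphorylation / Read-out basis: % inhibition relative to no-enzyme and uninhibited control wells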
PP5 primary = inhibitors of human protein phosphatase 5 (PP5). P53041. purified PP5c, OMFP substrate fluorescence. inhibition, % at 6.7 µM. hit rate 0.18% among 320,000. AID 1987;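 active means inhibition above the campaign's mean inhibition across all tested compounds plus 3 SD, cut at about 9.5% in these data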;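 further: 0% = DMSO only and 100% = 100 µM cantharidin control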
Target sequence (P53041 whole entry, looked up): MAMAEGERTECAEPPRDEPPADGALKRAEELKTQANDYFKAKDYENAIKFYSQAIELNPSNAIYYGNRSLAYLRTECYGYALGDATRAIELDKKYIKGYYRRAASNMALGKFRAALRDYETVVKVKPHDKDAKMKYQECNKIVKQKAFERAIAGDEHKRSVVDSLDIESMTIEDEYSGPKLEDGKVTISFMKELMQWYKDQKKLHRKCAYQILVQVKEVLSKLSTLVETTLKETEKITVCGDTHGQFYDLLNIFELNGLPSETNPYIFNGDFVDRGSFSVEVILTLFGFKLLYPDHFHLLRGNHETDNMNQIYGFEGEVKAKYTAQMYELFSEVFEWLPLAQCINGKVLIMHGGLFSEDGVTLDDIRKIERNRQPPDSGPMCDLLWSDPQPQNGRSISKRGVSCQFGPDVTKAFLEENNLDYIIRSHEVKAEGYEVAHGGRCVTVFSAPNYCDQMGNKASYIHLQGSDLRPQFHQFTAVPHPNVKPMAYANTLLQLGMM
PP1 inh = counter-screen for PP5 inhibitors: inhibitors of human PP1-alpha. purified PP1alpha, OMFP fluorescence. hit rate 0.9% among 320,000. inhibition, % at 6.7 µM. AID 2235;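 active means inhibition above the mean inhibition of all tested compounds plus 3 SD, computed separately for each screening campaign, cut at about 15% in these data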
STEP inh = STEP (human) phosphatase inhibition; AID 588621; hit rate 0.25% among 360,000; P54829; recombinant STEP, OMFP fluorogenic substrate, fluorescence; inhibition, % at 20 µM;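 active means inhibition at 20 µM, scaled per plate between control wells, above about 37%, limit read from the data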;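 further: 0% = DMSO with enzyme and substrate and 100% = substrate only without enzyme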
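Measure: Control-normalized % inhibition with plate pattern correction | Test system: STEP phosphatase, cell-free reaction | Medium: pH 6.0 Bis-Tris with DTT and Tween 20 | Technique: Fluorescence, 480/540 nm | Times: Reaction 20 min, ambient temperature | Doses: Single compound dose of 20 µM, 1% DMSO final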
Starred values were filed as active, the others as inactive; nt = not tested or not shown.

SMILES	Scp-1 inhibitor	LMPTP block	PP5 primary	PP1 inh	STEP inh
CNc1nc(-c2ccccc2)[n+](-c2ccc(C)cc2)s1	83*	-1	1	-10	-3
CCOC(=O)CC(C(=O)OCC)P(=O)(c1ccccc1)c1ccccc1 (stereo not drawn)	-8	0	-2	-3	-3
O=C(CSc1cn(Cc2ccccc2)c2ccccc12)Nc1nccs1	-7	1	5	16*	0
Cc1nn(-c2ccc(F)cc2)c(Cl)c1/C=C/C(=O)N1CCNC(=O)C1	-3	0	0	0	1
CCOC(=O)c1c(C)[nH]c(C)c1S(=O)(=O)N(C)Cc1ccco1	-6	-1	-2	-4	-2
CN(CC(=O)NCc1ccc(F)cc1)S(=O)(=O)c1ccc2c(c1)n(C)c(=O)c(=O)n2C	-7	-1	0	-2	-2
COc1ccc(S(=O)(=O)N2CCN(CC(=O)c3ccc(O)c(O)c3)CC2)cc1	-5	70*	3	0	2
NC(=O)[C@H]1CC2(CC(c3cccc(NC(=O)COc4ccc(Cl)cc4)c3)=NO2)CN1C(=O)C(c1ccccc1)c1ccccc1 (stereo partly drawn)	-4	2	2	16*	1
COc1ccc(/C=N/NC(=O)c2nc(-c3ccccc3)n(-c3ccccc3)n2)c(O)c1	4	2	0	16*	2
Oc1ccccc1/C=N/[n+]1ccccc1	103*	-2	-1	-4	-1
O=C(C1=C(O)C(=O)N(CCCN2CCOCC2)C1c1ccc(Cl)cc1)c1cc2ccccc2o1 (stereo not drawn)	-2	nt	3	16*	nt
Cc1ccc(C(=O)NN2CCOCC2)cc1	-7	-1	-1	1	-1
CC(C)n1nc(C(=O)Nc2ccc(-n3cnnn3)cc2)c2ccccc2c1=O	-5	-1	nt	nt	-1
O=C(Nc1ccc(C(=O)O)cc1)/C(=C\C=C\c1ccccc1)NC(=O)c1ccccc1Cl	-7	0	3	6	0
COCCCN=C1NN=C(c2cc(C)n(Cc3ccccc3Cl)c2C)CS1	15	2	2	15*	3
O=CNCC(=O)NCCc1ccc(Cl)cc1	-5	-2	2	2	0
OC(CNCc1ccccc1)Cn1ccc2ccccc21 (stereo not drawn)	1	-3	-3	0	-1
CCCN1CCc2c(sc(NC(=S)NC(=O)c3ccccc3)c2C#N)C1	-8	59*	-1	3	-58
Cc1cc(N/N=C/c2ccc(O)cc2O)nc(N2CCOCC2)n1	3	6	1	0	4
C#CCOCCOCCOCCNc1nc(N2CCN(C(=O)CCCCCCCCCCNC(=O)[C@H]([C@@H](C)CC)n3cc(CCCCN=C(N)N)nn3)CC2)nc(N2CCN(C(=O)CCCCCCCCCCNC(=O)[C@H]([C@@H](C)CC)n3cc(CCCCN=C(N)N)nn3)CC2)n1	nt	nt	9	74*	nt
O=C(O)c1cccc(-c2ccc(/C=C3/SC(=Nc4ccccc4)N(Cc4cccnc4)C3=O)o2)c1	73*	1	nt	nt	11
CN=c1scc(-c2ccccc2F)n1/N=C/c1ccc(O)c(O)c1O	22	57*	nt	nt	8
O=C(O)c1ccc(-n2cccc2/C=C2/NC(=O)N(c3ccccc3)C2=O)cc1	89*	26	-2	0	73*
O=C(N/N=C/c1ccc([N+](=O)[O-])o1)c1cc(-c2cccc(Br)c2)nc2ccccc12	0	3	5	16*	0
Cc1ccc(OCCCCNC2CCCCC2)c(C)c1	-4	-1	1	-2	0
SMILES	Scp-1 inhibitor	LMPTP block	PP5 primary	PP1 inh	STEP inh
CN(C(=O)COC(=O)c1ccccc1NC(=O)c1ccco1)C1CCS(=O)(=O)C1 (stereo not drawn)	-8	-2	-2	-5	-4
Nc1cccc2c1C(=O)N(CCOc1ccccc1F)C2=O	56*	-2	4	-1	-2
CCn1c(SCC(=O)Nc2ccc3c(c2)c2ccccc2n3CC)nnc1-c1ccco1	74*	15	4	13	0
Cc1ccc2c(c1C)NC(C(=O)O)C1CC=CC21 (stereo not drawn)	80*	63*	2	9	20
O=C(Nc1ccccc1OC(=O)c1ccccc1)c1ccccc1	-1	1	nt	nt	-2
COc1ccc(Nc2cc(C)c3c(O)cccc3n2)cc1	-4	79*	0	2	-3
CC(=O)CSc1nnc(-c2ccncc2)n1C	6	0	-1	-4	-2
